Activity calls are given as the source filed them. No cut-off for these calls is given here.
Columns and labels:
Bel-7402 [1] = assay: Induction of apoptosis in human Bel7402 cells assessed as increase in early apoptotic cells after 48 hrs by annexin V-FITC/propidium iodide staining-based flow cytometry; assay type: functional, cell-based
How it was run: (§1)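 After 48 h exposure to graded concentrations, both floating and adherent cells were collected into binding buffer. They were stained with Annexin V-FITC plus PI for 15 min in the dark and analysed immediately by flow cytometry. Annexin V+/PI− cells were counted as early apoptotic and Annexin V+/PI+ cells as late apoptotic.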

PC-3 [2] = assay: Induction of apoptosis in human PC3 cells assessed as increase in late apoptotic cells after 48 hrs by annexin V-FITC/propidium iodide staining-based flow cytometry; assay type: functional, cell-based; how it was run: as §1
PC-3 [3] = assay: Induction of mitotic arrest in human PC3 cells assessed as increase in histone H3 phosphorylation at Ser10 at 0.5 to 4 uM after 24 hrs by Western blot method; assay type: functional, cell-based
How it was run: (§2)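 PC-3 cells were treated 24 h with compound (0.5-4 µM) or taxol (40 nM) as positive control, then lysed in RIPA with PMSF and protease inhibitors. Lysates were run on SDS-PAGE and transferred to PVDF, which was blocked with 5% milk for 1 h. Membranes were probed overnight at 4 °C for MPM-2 (1:1000), phospho-H3 (1:600) or β-actin (1:1000), followed by HRP secondary and chemiluminescence.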

PC-3 [4] = assay: Induction of mitotic arrest in human PC3 cells assessed as increase in multipolar spindle formation at 2 uM after 6 hrs using DAPI staining by immunofluorescence-based laser scanning confocal microscopy; assay type: functional, cell-based
How it was run: (§3)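 PC-3 cells on confocal dishes were exposed 6 h to compound (2 µM) or taxol (40 nM), then fixed in 4% paraformaldehyde overnight at 4 °C and blocked. They were stained overnight at 4 °C with anti-β-tubulin and anti-γ-tubulin (1:100 each), then 1 h with Alexa Fluor 488/647 secondaries, and co-stained for DNA. Spindles and centrosomes were imaged by confocal microscopy.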

MDA-MB-468 = assay: Cytotoxicity against human MDA-MB-468 cells after 72 hrs by alamar blue assay; assay type: functional, cell-based; settings: MDA-MB-468, 72 h
How it was run: (§4)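 Cells seeded and cultured overnight, then exposed to compound at varying concentrations for 72 h. Cells were then incubated 2-4 h in medium containing 10% Alamar blue, and fluorescence was read at ex 530/em 590 nm. Dose-response curves used at least five concentrations, and IC50 (50% growth inhibition) was taken from these curves. Culture was at 37 °C.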

[5] = Cytotoxicity against human PC3 cells after 72 hrs by alamar blue assay; assay type: functional, cell-based; settings: PC-3, 72 h
How it was run: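 PC-3 cells were grown at 37 °C, 5% CO₂ in F-12K with 10% FBS, penicillin and streptomycin. They were seeded overnight and treated with at least five concentrations for 72 h. Alamar blue (10% in medium) was added for 2-4 h, and fluorescence was read at 530/590 nm. IC50 was taken from the dose-response curves.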

[6] = Cytotoxicity against human HCT116 cells after 72 hrs by alamar blue assay; assay type: functional, cell-based; settings: HCT-116, 72 h; how it was run: as §4
PC-3 [7] = assay: Induction of cell cycle arrest in human PC3 cells assessed as accumulation at G0/G1 phase at 2 uM after 24 hrs by propidium iodide staining-based flow cytometry (reference value: 42.23%); assay type: functional
PC-3 [8] = assay: Induction of apoptosis in human PC3 cells assessed as chromatin condensation at 0.5 to 2 uM after 48 hrs by Hoechst 33342 staining-based fluorescence microscopy; assay type: functional, cell-based
How it was run: (§5)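 Cells were treated with graded concentrations for 48 h, washed with PBS and fixed in 4% paraformaldehyde for 15 min. They were then stained with Hoechst 33342 (10 µg/ml in PBS) for 10 min at room temperature. Nuclear morphology and chromatin condensation were imaged by fluorescence microscopy under UV illumination.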

PC-3 [9] = assay: Induction of mitotic arrest in human PC3 cells assessed as increase in supernumerary centrosome formation at 2 uM after 6 hrs using DAPI staining by immunofluorescence-based laser scanning confocal microscopy; assay type: functional, cell-based; how it was run: as §3
[10] = Cytotoxicity against human Bel7402 cells after 72 hrs by alamar blue assay; assay type: functional, cell-based; settings: Bel-7402, 72 h; how it was run: as §4
NCI-H1299 = assay: Cytotoxicity against human NCI-H1299 cells after 72 hrs by alamar blue assay; assay type: functional, cell-based; settings: NCI-H1299, 72 h; how it was run: as §4
Bel-7402 [11] = assay: Induction of cell cycle arrest in human Bel7402 cells assessed as accumulation at G0/G1 phase at 2 uM after 24 hrs by propidium iodide staining-based flow cytometry (reference value: 36.76%); assay type: functional
Bel-7402 [12] = assay: Induction of cell cycle arrest in human Bel7402 cells assessed as accumulation at G2/M phase at 2 uM after 24 hrs by propidium iodide staining-based flow cytometry (reference value: 16%); assay type: functional
[13] = Cytotoxicity against human DU145 cells after 72 hrs by alamar blue assay; assay type: functional, cell-based; settings: DU-145, 72 h; how it was run: as §4
[14] = Cytotoxicity against human COLO205 cells after 72 hrs by alamar blue assay; assay type: functional, cell-based; settings: COLO 205, 72 h; how it was run: as §4
Bel-7402 [15] = assay: Induction of apoptosis in human Bel7402 cells assessed as chromatin condensation at 1 to 4 uM after 48 hrs by Hoechst 33342 staining-based fluorescence microscopy; assay type: functional, cell-based; how it was run: as §5
NCI-H460 = assay: Cytotoxicity against human NCI-H460 cells after 72 hrs by alamar blue assay; assay type: functional, cell-based; settings: NCI-H460, 72 h; how it was run: as §4
NCI-H522 = assay: Cytotoxicity against human NCI-H522 cells after 72 hrs by alamar blue assay; assay type: functional, cell-based; settings: NCI-H522, 72 h; how it was run: as §4
Bel-7402 [16] = assay: Induction of cell cycle arrest in human Bel7402 cells assessed as accumulation at S phase at 2 uM after 24 hrs by propidium iodide staining-based flow cytometry (reference value: 47.24%); assay type: functional
[17] = Cytotoxicity against human LO2 cells after 72 hrs by alamar blue assay; assay type: cell-based; settings: L02, 72 h; how it was run: as §4
PC-3 [18] = assay: Induction of cell cycle arrest in human PC3 cells assessed as accumulation at S phase at 2 uM after 24 hrs by propidium iodide staining-based flow cytometry (reference value: 37.86%); assay type: functional
PC-3 [19] = assay: Induction of apoptosis in human PC3 cells assessed as increase in early apoptotic cells after 48 hrs by annexin V-FITC/propidium iodide staining-based flow cytometry; assay type: functional, cell-based; how it was run: as §1
Bel-7402 [20] = assay: Induction of apoptosis in human Bel7402 cells assessed as increase in late apoptotic cells after 48 hrs by annexin V-FITC/propidium iodide staining-based flow cytometry; assay type: functional, cell-based; how it was run: as §1
[21] = Cytotoxicity against human HCT8 cells after 72 hrs by alamar blue assay; assay type: functional, cell-based; settings: HCT-8, 72 h; how it was run: as §4
[22] = Cytotoxicity against HEK293T cells after 72 hrs by alamar blue assay; assay type: cell-based; settings: Homo sapiens, HEK-293T
SK-BR-3 = assay: Cytotoxicity against human SK-BR-3 cells after 72 hrs by alamar blue assay; assay type: functional, cell-based; settings: SK-BR-3, 72 h; how it was run: as §4
PC-3 [23] = assay: Induction of mitotic arrest in human PC3 cells assessed as increase in MPM-2 level at 0.5 to 4 uM after 24 hrs by Western blot method; assay type: functional, cell-based; how it was run: as §2
[24] = Cytotoxicity against human SW620 cells after 72 hrs by alamar blue assay; assay type: functional, cell-based; settings: SW-620, 72 h
How it was run: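 SW620 cells were kept at 37 °C in 100% air in Leibovitz's L-15 with 10% FBS, penicillin and streptomycin. After overnight seeding, cells were given at least five concentrations for 72 h. Cells were then incubated 2-4 h with 10% Alamar blue, and fluorescence was read at ex 530/em 590 nm. IC50 was interpolated from the dose-response curves.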

PC-3 [25] = assay: Induction of cell cycle arrest in human PC3 cells assessed as accumulation at G2/M phase at 2 uM after 24 hrs by propidium iodide staining-based flow cytometry (reference value: 19.9%); assay type: functional

## S=C(NCc1cccnc1)SCCc1nnc(-c2ccccc2)o1
Bel-7402 [1]
  Activity: Dose-dependent effect
PC-3 [2]
  Activity: Dose-dependent effect
PC-3 [3]
  Activity: Active
PC-3 [4]
  Activity: Active
MDA-MB-468
  IC50: 2.77 µM
[5]
  IC50: 0.39 µM
[6]
  IC50: 8.21 µM
PC-3 [7]
  Activity: 22.41%
PC-3 [8]
  Activity: Active
PC-3 [9]
  Activity: Active
[10]
  IC50: 1.23 µM
NCI-H1299
  IC50: 1.89 µM
Bel-7402 [11]
  Activity: 21.42%
Bel-7402 [12]
  Activity: 46.27%
[13]
  IC50: 3.34 µM
[14]
  IC50: 7.92 µM
Bel-7402 [15]
  Activity: Active
NCI-H460
  IC50: 6.07 µM
NCI-H522
  IC50: 2.16 µM
Bel-7402 [16]
  Activity: 29.9%
[17]
  IC50: 9.67 µM
PC-3 [18]
  Activity: 26.46%
PC-3 [19]
  Activity: Dose-dependent effect
Bel-7402 [20]
  Activity: Dose-dependent effect
[21]
  IC50: 5.98 µM
[22]
  IC50: 14.6 µM
SK-BR-3
  IC50: 0.58 µM
PC-3 [23]
  Activity: Active
[24]
  IC50: 3.8 µM
PC-3 [25]
  Activity: 51.1%
